Bioassay records as filed in PubChem.
MKP-1 inh: inhibitors of human MKP-1 phosphatase. P28562. recombinant MKP-1, OMFP hydrolysis fluorescence. inhibition, %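 (compounds tested at a single concentration somewhere between 10 and 100 µM)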. 0.15% of 65,000 active;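 active means inhibition above about 50%, limit read from the data; inconclusive means inhibition over screen mean plus 3 SD, below that limit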;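 further: 0% = DMSO max control wells and 100% = wells with enzyme stopped by NaOH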
Target sequence (P28562 whole entry, looked up): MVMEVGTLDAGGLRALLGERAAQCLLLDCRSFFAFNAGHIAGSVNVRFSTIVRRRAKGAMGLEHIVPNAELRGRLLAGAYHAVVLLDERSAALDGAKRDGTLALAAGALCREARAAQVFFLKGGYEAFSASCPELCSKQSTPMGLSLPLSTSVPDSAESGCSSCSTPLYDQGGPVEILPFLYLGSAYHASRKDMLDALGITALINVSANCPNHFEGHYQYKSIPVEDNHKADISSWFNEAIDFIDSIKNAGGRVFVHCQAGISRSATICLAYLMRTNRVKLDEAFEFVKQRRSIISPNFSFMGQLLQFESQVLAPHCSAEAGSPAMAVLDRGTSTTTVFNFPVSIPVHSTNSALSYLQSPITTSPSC
M1 antagonist: M1 muscarinic receptor (rat) antagonism; B-score at 10 µM; CHO-M1 cells, Fluo-4 calcium, ACh EC80 antagonist mode; active compounds read low; 3.4% of 64,000 active;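 active means calcium fluorescence response, raw or row-and-column corrected B-score, differing from the plate sample mean either way at a set confidence level, mostly lower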
Her2 expr inh: lowers expression of human Her2 kinase | P04626 | SKBR-3 HER2 protein level, AlphaScreen, 18-24 h; active compounds read low | HER2 level % of control, % at 10 µM | 0.69% of 65,000 active | AID 645;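 active means HER2 level under 5% of the carrier-only control; inconclusive means no clear call, values can overlap the other calls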;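 further: 100% = DMSO carrier and 0% = 500 nM PU-H71 HSP90 inhibitor; lower value means stronger loss of Her2 protein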
HEK293 NFkB inh: lowers PMA/ionomycin-induced NF-kB signal in HEK293 cells. HEK-293 NF-kB luciferase reporter, luminescence. inhibition, % at 3 µM. 0.21% of 62,000 active;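 active means inhibition above the mean of all tested compounds plus 3 SD, cut at about 40% in these data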;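 further: 0% = stimulated DMSO wells and 100% = 10 µM reference inhibitor 5653914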
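Signal: luciferase luminescence; Material: HEK-293 cells with stable firefly luciferase reporter driven by four HIV NF-kB elements; Probe or stimulus: PMA with ionomycin; Replication: tested once; Times: 1 h compound pretreatment, then 16 h stimulation at 37 °C, 5% CO2; Benchmarks: DMSO and 10 µM reference inhibitor; Evaluation: per-plate % inhibition versus controls.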
Cdc25B inh: inhibitors of human Cdc25B phosphatase. recombinant Cdc25B, OMFP fluorescence Ex485/Em525. inhibition, %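 (compounds tested at 10 µM final in the well)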. 0.1% of 65,000 active. AID 368; in the data active means inhibition above about 50%
M1 agonist: M1 muscarinic receptor agonism; CHO-M1 cells, Fluo-4 calcium fluorescence, agonist mode; active compounds read high; B-score at 10 µM; 3% of 64,000 active;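 active means fluorescence rise, raw or as B-score row- and column-corrected plate score, outside the 99.7% band of its plate's samples, either direction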
Redox H2O2 0p5DTT: redox cycling H2O2 generation, Cdc25B counter-screen | shares compounds with Cdc25B inh | cell-free redox cycling H2O2 generation, 0.5 mM DTT | EC50, µM | 50% of 30 active | AID 682; in the data active means EC50 below about 30 µM
Redox H2O2 1DTT: generates H2O2 by redox cycling in 1 mM DTT. EC50, µM. 30 tested, under 10 active. AID 683. cell-free redox cycling H2O2 generation. shares compounds with Cdc25B inh; in the data active means EC50 below about 50 µM
Redox H2O2: redox cycling H2O2 generation, MKP probe counter-screen. shares compounds with MKP-1 inh. DTT, phenol red/HRP. EC50, µM. 60 tested, under 10 active; call rule not given here
M1 ag confirm: rat M1 muscarinic agonism, confirmation; CHO-M1 cells, Fluo-4 calcium fluorescence, agonist mode; actives lie on both sides; AID 1488; shares compounds with M1 agonist; 19% of 1,700 active; fluorescence change (max-min) at 10 µM;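 active means fluorescence change differs from the solvent-only DMSO control mean at a set confidence level in both duplicate runs; inconclusive means differs from solvent-only control mean in just one of two runs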;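 further: an EC20 dose of acetylcholine follows compound addition during the same imaging run; raw fluorescence intensity difference in instrument units with no normalization to controls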
M4 ag counter: activates rat M4 receptor in counter-screen for M1 agonists | shares compounds with M1 agonist | CHO M4/Gqi5 cells, Fluo-4 calcium fluorescence, agonist mode; actives lie on both sides | fluorescence change (max-min) at 10 µM | 9% of 1,700 active | AID 1741;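 active means fluorescence change differing from the plate's solvent-only control wells at 99.7% confidence in both duplicates, whether higher or lower; inconclusive means differs from solvent controls in only one of two duplicates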
Numbers without * were called inactive; ? = inconclusive; . = no result shown. A selection: hits, their analogues and other compounds. The true share with any hit is near 6.8%.

SMILES	MKP-1 inh	M1 antagonist	Her2 expr inh	HEK293 NFkB inh	Cdc25B inh	M1 agonist	others
CCNCC1(c2ccc(OC)c(OC)c2)CCCC1	-24	-15*	98	10	1	47*	M1 ag confirm=-7.7;M4 ag counter=-27
CCN(CC)C(=O)c1ccc(NC(=O)Cn2nc(C)c3ccccc3c2=O)cc1	0	-0.3	110	4	71*	-0.27
CN(C)c1ccc(P(=S)(N(C)C)N(C)C)cc1	2	0.71	92	17	-12	-0.56
Cc1cc(OCC(=O)OC(C)(C)C)c2c3c(c(=O)oc2c1)CCC3	11	-0.13	96	12	6	-0.23
O=c1[nH]c(=O)n(-c2ccc(F)cc2)c(O)c1C=Nc1ccccc1N1CCCC1	14	0.1	67	14	3	4.2*	M1 ag confirm=-2.1;M4 ag counter=?
Nc1c(C(=O)NCCc2ccccc2)c2nc3ccccc3nc2n1CCN1CCOCC1	32	0.043	-5.1*	0	-54	-0.43
CCOC(=O)C1SC2(C(F)(F)F)CC1(O)c1c(C)cc(C)nc1O2 (stereo not drawn)	-4	0.36	81	-1	-13	1.2
O=C(Cc1ccccc1)N1CCN(C2CCCC2)CC1	-6	0.029	120	13	2	0.099
COc1ccccc1N1C(=O)NC(=O)C2(Cc3cc(C)ccc3N(C)C2)C1=O (stereo not drawn)	0	0.0081	203	-4	7	-0.49
CN(C)CCN=Cc1c(O)n(-c2cccc(C(F)(F)F)c2)c(=O)[nH]c1=O	-20	-1.2	60	4	-9	0.023
Cn1cccc1CN1CCN(C(=O)COc2ccccc2)CC1	3	-1.1	105	8	-27	-0.8
Cc1cccc(-n2c(O)c(C=NCc3cccnc3)c(=O)[nH]c2=O)c1C	-12	0.06	116	2	-3	0.018
CCN(CC)C(=O)c1ccc(NC(=O)CSc2nnnn2-c2cc(OC)ccc2OC)cc1	9	-0.26	134	-10	5	-0.51
CCn1c(=O)n(CC(=O)N2CCC3(CC2)OCCO3)c(=O)c2ccccc21	1	0.3	81	16	53*	-0.34
CCOP(=S)(OCC)c1ccc(N(C)C)cc1	1	-0.38	91	12	-2	3*
N=C(N)c1c(O)n(C2CCCCC2)c(=O)n(C2CCCCC2)c1=O	12	0.033	-6.5*	10	4	-0.63
C=Cn1c(P(=S)(N2CCOCC2)N2CCOCC2)cc2c1CCCC2	31	0.58	87	2	-3	-0.28
Cn1c2ccccc2c2c(C(=O)N3CCC4(CC3)OCCO4)cn(C3CCCC3)c(=O)c21	4	-0.73	115	10	4	14*	M1 ag confirm=-4;M4 ag counter=-26
N=Cc1c(O)n(-c2cccc(Cl)c2)c(=O)[nH]c1=O	6	-0.74	105	-4	4	2.5*
CCC(=NCc1ccc2c(c1)OCO2)c1c(O)n(C2CCCCC2)c(=O)[nH]c1=O	0	-0.8	39	12	2	-0.79
Cc1cc2c(C(F)(F)F)cc(=O)oc2c2c1NCCC2	-6	-0.52	103	11	-7	205*	M1 ag confirm=1315*;M4 ag counter=1119*
Cc1c2ccncc2c(C)c2c1[nH]c1ccccc12	-29	-0.42	96	.	23	35*
COC(=O)CSC1=NP(=S)(SCC(=O)OC)N2CCCC2=C1C#N (stereo not drawn)	20	0.52	40	15	-5	0.26
C[C@@]1(CO)[C@H](O)CC[C@@]2(C)[C@H]1CC[C@H]1C[C@@H]3C[C@@]12CC[C@]3(O)CO	0	1.5	-15*	.	-4	-0.38
CCOC(=O)CN1C(=O)C2(C(C#N)=C(N)Oc3ccccc32)C(C(=O)OC)=C1C (stereo not drawn)	15	0.71	99	12	4	-0.13
SMILES	MKP-1 inh	M1 antagonist	Her2 expr inh	HEK293 NFkB inh	Cdc25B inh	M1 agonist	others
Cc1cc(OC(=O)CCNC(=O)OC(C)(C)C)c2c3c(c(=O)oc2c1)CCC3	-3	-1.3	101	14	-2	7.1*
O=C(c1cc(Br)ccc1Cl)N1CCC2(CC1)OCCO2	5	-0.32	111	20	-11	0.81
O=C(COc1ccccc1)N1CCN(C2CCCC2)CC1	-11	-0.88	-4.8*	4	-13	-0.25
CCN1CCC2(CCNC2)C1 (stereo not drawn)	-10	-0.41	124	10	-13	-1.4
Nc1c(C(=O)NCCN2CCOCC2)c2nc3ccccc3nc2n1Cc1ccco1	38	-0.0024	80	10	-6	6.7*
CC(=NCCCN1CCOCC1)c1c(O)[nH]c(=O)[nH]c1=O	-10	0.41	126	21	9	1.5*	M1 ag confirm=?;M4 ag counter=-73
Cc1ccc(-n2c(O)c(C=Nc3ccccc3N)c(=O)[nH]c2=O)cc1C	0	0.81	87	-9	3	0.37
c1ccc2c(c1)[nH]c1cnccc12	-12	-0.01	92	.	-7	-0.13
Cc1ccc2c(c1)C1CN(C)CCC1N2C(=O)COc1ccc(S(=O)(=O)N2CCOCC2)cc1 (stereo not drawn)	6	-0.34	109	9	10	1
Cn1ncnc2c(=O)n(C)c(=O)nc1-2	101*	-0.042	1.0*	99*	102*	-0.28	Redox H2O2 0p5DTT=1.2*;Redox H2O2 1DTT=3.2*;Redox H2O2=11*
NC12CN3CN(CN(C3)C1)C2 (tested in a mixture with another compound)	-38	-0.9	92	6	-10	-0.19
CCCS(=O)(=O)N1CCCC(C(=O)N2CCC3(CC2)OCCO3)C1 (stereo not drawn)	-2	0.88	102	2	11	2*	M1 ag confirm=-6.6;M4 ag counter=-10
O=C(c1cc(-c2ccccc2)nc2ccccc12)N1CCC2(CC1)OCCO2	39	-0.033	68	6	-19	4.3*	M1 ag confirm=-17;M4 ag counter=-42
CCOc1ccc2[nH]c(=O)c(CN(CCO)C3(c4nnnn4C4CCCCC4)CCCCC3)cc2c1	38	0.3	46	14	-8	-0.63
Cn1nc(-c2ccc(OCC(=O)N3CCN(Cc4ccccc4)CC3)cc2)c2ccccc2c1=O	9	-2*	107	30	-1	5.4*	M1 ag confirm=?;M4 ag counter=-72
